These results are taken from ChEMBL document CHEMBL1828569, “Cyclopentane-1,3-dione: a novel isostere for the carboxylic acid functional group. Application to the design of potent thromboxane (A2) receptor antagonists” (J Med Chem, 2011).

Data set [1] addresses T1, Thromboxane A2 receptor (Homo sapiens, UniProt P21731).
T1 sequence (P21731 whole entry): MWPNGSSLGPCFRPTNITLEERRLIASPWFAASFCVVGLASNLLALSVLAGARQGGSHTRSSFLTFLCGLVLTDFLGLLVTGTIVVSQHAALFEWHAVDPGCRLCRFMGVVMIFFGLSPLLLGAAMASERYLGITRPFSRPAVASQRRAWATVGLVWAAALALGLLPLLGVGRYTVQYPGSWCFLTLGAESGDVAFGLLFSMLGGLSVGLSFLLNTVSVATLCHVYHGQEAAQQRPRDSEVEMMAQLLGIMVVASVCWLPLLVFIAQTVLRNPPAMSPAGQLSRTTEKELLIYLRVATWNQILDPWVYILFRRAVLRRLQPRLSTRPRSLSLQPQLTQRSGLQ

The target in data set [2] is T2, Thromboxane A2 receptor (Mus musculus, UniProt P30987).
T2 sequence (P30987 whole entry): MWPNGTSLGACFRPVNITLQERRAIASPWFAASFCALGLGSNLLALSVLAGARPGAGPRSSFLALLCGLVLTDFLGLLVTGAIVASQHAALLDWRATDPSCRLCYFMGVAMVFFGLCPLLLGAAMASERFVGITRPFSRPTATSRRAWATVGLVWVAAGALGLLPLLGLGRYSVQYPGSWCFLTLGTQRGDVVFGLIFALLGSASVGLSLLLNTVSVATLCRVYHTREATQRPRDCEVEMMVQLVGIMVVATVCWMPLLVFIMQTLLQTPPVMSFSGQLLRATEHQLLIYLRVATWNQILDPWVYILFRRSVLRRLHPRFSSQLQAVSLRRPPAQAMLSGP
Description: Displacement of [3H]SQ-29548 from mouse prostanoid TP receptor expressed in QBI-HEK 293A cells after 2 hrs by scintillation proximity assay. The class given is cell-based, HEK293. In outline: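 Membranes from QBI-HEK 293A cells stably expressing mouse TP receptor. Cells were harvested in PBS/1 mM EDTA, homogenized in 20 mM Hepes/1 mM EGTA/0.5 mM DTT with protease inhibitors, spun at 1000g and then 21 000 rpm, and the pellet resuspended in Hepes/EGTA/100 mM NaCl. Antagonist at 10 concentrations, 62.5 μg membrane, 100 μg PVT-WGA SPA beads and 20 nM [3H]SQ29,548 in 50 mM Tris, 4 mM CaCl2, 0.1% ascorbate, pH 7.5, 2 h at 25 °C.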

For data set [3], the target named is T1, Thromboxane A2 receptor. Description: Displacement of [3H]SQ-29548 from human prostanoid TP receptor expressed in QBI-HEK 293A cells after 2 hrs by scintillation proximity assay. The class given is cell-based, HEK293.
For data set [4], the target named is T2, Thromboxane A2 receptor. Description: Antagonist activity at mouse prostanoid TP receptor expressed in QBI-HEK 293A cells assessed as inhibition of […]-induced increase in inositol monophosphate after 1 hr by time-resolved fluorescence assay. The class given is functional, cell-based, HEK293. In outline:
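QBI-HEK 293A cells stably transfected with human or mouse TP receptor cDNA, seeded at 10 000 cells/well and grown 16 h at 37 °C. Cells were preincubated 15 min at 37 °C with antagonist at varying concentrations in Hepes-buffered saline containing 50 mM LiCl, pH 7.4. I-BOP was then added at 1.6 nM for 1 h. IP1 was measured by HTRF (Tb anti-IP1 cryptate/D2-IP1, 1 h at 25 °C) as the 665/620 nm ratio.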

Data set [5] is described as follows: Dissociation constant, pKa of the compound by pH metric method. Format: physicochemical.
A short description of data set [6]: Lipophilicity, log D of the compound at pH 7.4 by pH metric method. The class given is physicochemical. The following applies: buffer.
Data set [7] is described as follows: Octanol-phosphate buffer partition coefficient, log P of the compound by pH metric method. Format: physicochemical.
Data set [8] can be described thus: Solubility of the compound in acetonitrile at 10 uM after 2 hrs by spectrophotometry. Format: physicochemical.

For the compound `O=S(=O)(NCCc1cccc(CCCO)c1)c1ccc(Cl)cc1`, the values for the half-maximal inhibitory concentration (IC50) on Thromboxane A2 receptor [1] and at Thromboxane A2 receptor [4] were 15100 nM and 1630 nM, respectively. In addition, the results for the equilibrium dissociation constant (Kd) at Thromboxane A2 receptor [2] and on Thromboxane A2 receptor [3] were 10000 nM and > 10000 nM, respectively.

As to `CC1=C(O)CCC1=O`, the pKa in data set [5] was determined as 4.47.

Consider `O=C1C=C(O)CC1`, for which the pKa in data set [5] came out at 4.2.

`O=C1C=C(O)CC1Cc1ccc(Br)cc1` (centres undefined) yielded a pKa in data set [5] of 3.96. Further, the logD in data set [6] was -0.42. Further, the log partition coefficient (logP) in data set [7] stood at 3.02. Moreover, the solubility entry in data set [8] is “soluble”.

In the case of `CC1=C(O)C(Cc2cccc(CCNS(=O)(=O)c3ccc(Cl)cc3)c2)CC1=O` (centres undefined), the Kd at Thromboxane A2 receptor [2] is 26 nM; on Thromboxane A2 receptor [3], 328 nM.

With `Brc1ccc(Cc2nn[nH]n2)cc1`, the pKa in data set [5] came to 4.62. Moreover, the logD in data set [6] is -0.42. This compound also displayed a logP in data set [7] of 2.21. The solubility result in data set [8] was “soluble”.

On to `O=C1C=C(O)C(Cc2cccc(CCNS(=O)(=O)c3ccc(Cl)cc3)c2)C1` (centres undefined), for which the results for the Kd at Thromboxane A2 receptor [2] and on Thromboxane A2 receptor [3] were 11 nM and 203 nM, respectively.

In the case of `O=C1CCC(O)=C1Cc1ccc(Br)cc1`, the pKa in data set [5] came to 4.2. The logD in data set [6] is -0.19. The compound further gave a log partition coefficient (logP) in data set [7] of 3.01. Further, in data set [8], the solubility entry is listed as “soluble”.

Turning to `O=C1CCC(O)=C1CCc1cccc(CCNS(=O)(=O)c2ccc(Cl)cc2)c1`, on Thromboxane A2 receptor [1], the IC50 is > 10000 nM.

`O=c1c(O)c(NCc2cccc(CCNS(=O)(=O)c3ccc(Cl)cc3)c2)c1=O`: the half-inhibitory concentration (IC50) against Thromboxane A2 receptor [1] turned out to be 377 nM; at Thromboxane A2 receptor [4] it was 91 nM. The dissociation constant (Kd) amounted to 17 nM at Thromboxane A2 receptor [2] and 359 nM at Thromboxane A2 receptor [3].

With `O=C1CCC(O)=C1Cc1cccc(CCNS(=O)(=O)c2ccc(Cl)cc2)c1`, the IC50 at Thromboxane A2 receptor [1] is > 10000 nM. Moreover, the Kd was 1200 nM at Thromboxane A2 receptor [2] and 11400 nM at Thromboxane A2 receptor [3].

Take `CC1=C(O)CC(Cc2ccc(Br)cc2)C1=O` (centres undefined): the pKa in data set [5] is 4.24. This compound also came in with a logD in data set [6] of 0.11. The compound also came in with a logP in data set [7] of 3.28. Also, in data set [8], the solubility entry is “soluble”.

`CC1=C(OCC(C)C)CC(Cc2cccc(CCNS(=O)(=O)c3ccc(Cl)cc3)c2)C1=O` (centres undefined): the IC50 against Thromboxane A2 receptor [1] is > 10000 nM.

With `O=C(O)CCc1cccc(CCNS(=O)(=O)c2ccc(Cl)cc2)c1`, the affinity on Thromboxane A2 receptor [2], expressed as Kd, was 26 nM.

On to `O=S(=O)(NCCc1cccc(CCc2nnn[nH]2)c1)c1ccc(Cl)cc1`, for which the values for the IC50 at Thromboxane A2 receptor [1] and on Thromboxane A2 receptor [4] were 64 nM and 8 nM, respectively. The dissociation constant (Kd) turned out to be 19 nM on Thromboxane A2 receptor [2] and 331 nM at Thromboxane A2 receptor [3].

Compound `O=C(O)CCc1ccc(Br)cc1` came in with a pKa in data set [5] of 4.33. Besides, the pH-dependent lipophilicity (logD) in data set [6] came to 0.01. This compound also showed a logP in data set [7] of 3. The solubility result in data set [8] is “soluble”.
